Assay results: paper PMC12120100 (Scientific Reports, 2025)

Legend:
Test in all cases: Alkaline comet assay
Assay type in all cases: cell-based, human
PBLs = conditions: 20 µM (positive control), 24 h, ± SEM
Summary of the method: (§1)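 Alkaline comet assay. Cells seeded in 6-well plates at 150 000 (HT-29), 250 000 (PC3) or 600 000 (PBLs) per 2 mL and left 24 h, then exposed 24 h (37 °C, 5% CO2) to test compound at 0.5, 1 and 2 µM. Controls: untreated and 20 µM bleomycin. Cells pelleted at 1400 rpm, 10 min, 4 °C. Slides stained with DAPI (1 µg/ml); about 100 cells/slide scored. Output: mean % tail DNA ± SEM; ANOVA with Dunnett's test.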

PC-3 cells = conditions: PC-3, 20 µM (positive control), 24 h, ± SEM
Summary of the method: as §1

HT-29 cells = conditions: HT-29, 20 µM (positive control), 24 h, ± SEM
Summary of the method: as §1

bleomycin
DNA damage (mean tail DNA %) (PBLs): 41.33 ± 1.95% | DNA damage (mean tail DNA %) (PC-3 cells): 44.99 ± 2.37% | DNA damage (mean tail DNA %) (HT-29 cells): 33.58 ± 3.62%
